Measurements reported in ChEMBL document CHEMBL1155884, “Sinulodurins A and B, antiproliferative and anti-invasive diterpenes from the soft coral Sinularia dura” (J Nat Prod, 2008).
Active and inactive are the calls of the source. The rule behind the calls is not given here.

Experiments:
Vero = experiment: Cytotoxicity against african green monkey Vero cells; format: cell-based; conditions: chlorocebus sabaeus
Homo sapiens [1] = species on record: Homo sapiens; experiment: Antiinvasive activity against human PC-3M-CT+ cells at 50 uM after 48 hrs by spheroid disaggregation assay; format: functional, cell-based
In short: (§1)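 Spheroids formed from 5 × 10^4 cells/mL in serum-free RPMI 1640 rocked in low-attachment wells at 37 °C for 2 days (150-300 µm, ~4 × 10^4 cells each). Single spheroid placed on ECM-coated well in serum-free medium, t=0 set 1 h after plating. Photographed at t=0, cultured 48 h at 37 °C, fixed, Diff-Quik stained. Migration diameter measured by micrometer minus initial diameter; given as average percent increase in surface area.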

Homo sapiens [2] = species on record: Homo sapiens; experiment: Antiinvasive activity against human PC-3M-CT+ cells at 200 uM after 48 hrs by spheroid disaggregation assay; format: functional, cell-based; in short: as §1
Aspergillus fumigatus = experiment: Antimicrobial activity against Aspergillus fumigatus up to 50 ug/mL; format: functional, organism-based
Candida albicans = experiment: Antimicrobial activity against Candida albicans up to 50 ug/mL; format: functional, organism-based
Cryptococcus neoformans = experiment: Antimicrobial activity against Cryptococcus neoformans up to 50 ug/mL; format: functional, organism-based
+SA cell [3] = experiment: Antiproliferative activity against mouse +SA cells assessed as cell viability at 30 uM after 4 days by MTT assay; format: functional, cell-based
In short: (§2)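 Highly malignant +SA mouse mammary epithelial cells kept in serum-free medium with 10 ng/mL EGF and 10 µg/mL insulin as mitogens. Seeded 5 × 10^4 cells/well, 6 wells/group, fed medium with compound at 0.01-1000 µM. Viable cell number determined by MTT colorimetric assay after 4 days in culture, compared against vehicle control.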

Staphylococcus aureus = experiment: Antimicrobial activity against methicillin-resistant Staphylococcus aureus up to 50 ug/mL; format: functional, organism-based
[4] = tested on: Mycobacterium intracellulare; experiment: Antimicrobial activity against Mycobacterium intracellular up to 50 ug/mL; format: functional, organism-based
Pseudomonas aeruginosa = experiment: Antimicrobial activity against Pseudomonas aeruginosa up to 50 ug/mL; format: functional, organism-based
Homo sapiens [5] = species on record: Homo sapiens; experiment: Antiinvasive activity against human PC-3M-CT+ cells at 25 uM after 48 hrs by spheroid disaggregation assay; format: functional, cell-based; in short: as §1
Escherichia coli = experiment: Antimicrobial activity against Escherichia coli up to 50 ug/mL; format: functional, organism-based
Homo sapiens [6] = species on record: Homo sapiens; experiment: Antiinvasive activity against human PC-3M-CT+ cells at 100 uM after 48 hrs by spheroid disaggregation assay; format: functional, cell-based; in short: as §1
[7] = Antiproliferative activity against mouse +SA cells assessed as cell viability after 4 days by MTT assay; format: functional, cell-based; conditions: 96 h; in short: as §2
+SA cell [8] = experiment: Antiproliferative activity against mouse +SA cells assessed as cell viability at 20 uM after 4 days by MTT assay; format: functional, cell-based; in short: as §2

Row | Structure (SMILES) | Activity (Vero) | Activity (Homo sapiens [1]) | Activity (Homo sapiens [2]) | Activity (Aspergillus fumigatus) | Activity (Candida albicans) | Activity (Cryptococcus neoformans) | Activity (+SA cell [3]) | Activity (Staphylococcus aureus) | Activity [4] | Activity (Pseudomonas aeruginosa) | Activity (Homo sapiens [5]) | Activity (Escherichia coli) | Activity (Homo sapiens [6]) | IC50 [7] [µM] | Activity (+SA cell [8])
1 | C=C1C=C2[C@@H](CC1)[C@H](C)[C@H](OC(C)=O)C[C@H]2[C@H](C)C(OC(C)=O)C(=O)C=C(C)C (stereo partly drawn) [SINULODURIN A] | Not Active | Active | Active | inactive | inactive | inactive | Active | inactive | inactive | inactive | Active | inactive | Active | – | –
2 | CC(C)=CCC/C(C)=C/CC/C(C)=C/CC[C@]1(C)CCc2cc(O)cc(C)c2O1 [DELTA-TOCOTRIENOL] | – | – | – | – | – | – | – | – | – | – | – | – | – | 7 | –
3 | C=C1C=C2[C@@H](CC1)[C@H](C)CC[C@H]2[C@H](C)C(OC(C)=O)C(=O)C=C(C)C (stereo partly drawn) [SINULODURIN B] | Not Active | Active | Active | inactive | inactive | inactive | – | inactive | inactive | inactive | Active | inactive | Active | – | Active
4 | C=C1C=C2[C@H](CC1)[C@@H](C)CC[C@@H]2[C@@H](C)CCC=C(C)C | Not Active | – | – | inactive | inactive | inactive | – | inactive | inactive | inactive | – | inactive | – | – | –
5 | C=C1C=C2[C@@H](C[C@@H]1O)[C@@H](C)CC[C@@H]2[C@@H](C)CCC=C(C)C | Not Active | – | – | inactive | inactive | inactive | – | inactive | inactive | inactive | – | inactive | – | – | –
